This is an account of results in ChEMBL document CHEMBL5712888, “Pharmacological targeting of the Wdr5-MLL interaction in C/EBPα N-terminal leukemia” (Nat Chem Biol, 2015).

For series [1], the system named is Hepatocyte. Description: Induction of myeloid differentiation in mouse primary fetal liver cells expressing C/EBP-alpha p30 assessed as upregulation of C3ar1 mRNA expression at 20 uM after 3 to 6 days by qRT-PCR analysis. The format is functional, cell-based. To be noted: time 3-6 day. The gist of the method: (§1)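 Cebpap30/p30 cells in culture with 20 μM compound for the indicated periods. Total RNA (300 ng) reverse transcribed with oligo(dT); SYBR qPCR, quantified by 2−ddCt method; mean ± SD of triplicate experiments, t-test.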

Series [2] is described as follows: Toxicity in mouse bone marrow cells assessed as reduction in colony formation at 2.5 to 20 uM after 7 day by CFU assay. The format is cell-based. To be noted: bone marrow cell, 168 h, dose 2.5-20 µM.
Series [3] has as its target Cyclin-dependent kinase 4/cyclin D1 (Homo sapiens) (UniProt P11802+P24385). In words: Inhibition of CDK4/cycD1 (unknown origin) assessed as remaining activity at 1 uM relative to control. It is filed as protein-complex assay.
Series [4] concerns Hepatocyte. Description: Induction of myeloid differentiation in mouse primary fetal liver cells expressing C/EBP-alpha p30 assessed as upregulation of Ccl9 mRNA expression at 20 uM after 3 to 6 days by qRT-PCR analysis. To be noted: time 3-6 day. The format is functional, cell-based. The gist of the method: as §1
Background: Quantitative PCR measures a nucleic acid by following its amplification.

Series [5] deals with CDK9/cyclin T1 (Homo sapiens) (UniProt O60563+P50750). In words: Inhibition of CDK9/CycT1 (unknown origin) assessed as remaining activity at 1 uM relative to control. The format is protein-complex assay.
The target of series [6] is T1, Alpha-1A adrenergic receptor (Rattus norvegicus) (UniProt P43140).
T1 sequence (whole entry): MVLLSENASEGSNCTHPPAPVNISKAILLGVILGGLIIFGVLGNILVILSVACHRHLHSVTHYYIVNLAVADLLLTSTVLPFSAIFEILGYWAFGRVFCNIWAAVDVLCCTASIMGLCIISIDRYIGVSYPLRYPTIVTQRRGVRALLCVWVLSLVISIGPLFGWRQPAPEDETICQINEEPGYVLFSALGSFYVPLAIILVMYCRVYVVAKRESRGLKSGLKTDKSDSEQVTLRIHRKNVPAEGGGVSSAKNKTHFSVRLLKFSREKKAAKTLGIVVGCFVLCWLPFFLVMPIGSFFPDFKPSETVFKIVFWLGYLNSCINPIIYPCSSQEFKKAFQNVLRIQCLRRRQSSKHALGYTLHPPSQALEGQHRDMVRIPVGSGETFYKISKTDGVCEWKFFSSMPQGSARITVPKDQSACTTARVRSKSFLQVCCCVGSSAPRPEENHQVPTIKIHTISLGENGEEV
In words: Displacement of [3H]prazosin from rat […] brain alpha1 adrenergic receptor assessed as remaining activity at 1 uM after 60 mins by scintillation counting method relative to control. The format is tissue-based. In general terms: Displacement assays read how much labelled ligand stays bound in the presence of the test substance.

For series [7], the system named is Hepatocyte. In words: Induction of myeloid differentiation in mouse primary fetal liver cells expressing C/EBP-alpha p30 assessed as upregulation of Lilrb3 mRNA expression at 20 uM after 3 to 6 days by qRT-PCR analysis. It is filed as functional, cell-based. To be noted: time 3-6 day. Put shortly: as §1
Series [8] has as its system Hepatocyte. Description: Induction of myeloid differentiation in mouse primary fetal liver cells expressing C/EBP-alpha p30 assessed as upregulation of Lyz2 mRNA expression at 20 uM after 3 to 6 days by qRT-PCR analysis. The format is functional, cell-based. To be noted: time 3-6 day. Put shortly: as §1
In series [9] the test system is Hepatocyte. In words: Induction of myeloid differentiation in mouse primary fetal liver cells expressing C/EBP-alpha p30 assessed as upregulation of Mac-1/Gr-1 double positive cells at 20 uM after 6 days by flow cytometry analysis. The format is functional, cell-based. The settings on record: time 6.0 day. The gist of the method: (§2)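 Cebpap30/p30 cells left untreated or given 20 μM compound for 6 days. Fc receptors blocked with anti-CD16/CD32, then Mac-1 and Gr-1 staining by flow cytometry, with Mac-1/Gr-1 double-positive cells counted at the indicated time points. Cytospins stained with Kwik-Diff for microscopic morphology.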
In general terms: A flow cytometer gives signals particle by particle.

The test system of series [10] is Hepatocyte. In words: Induction of progenitor morphology loss in mouse primary fetal liver cells expressing C/EBP-alpha p30 at 20 uM after 6 days by Cytospin stainig based microscopic analysis. It is filed as functional, cell-based. To be noted: time 6.0 day. The gist of the method:
as §2

Series [11] relates to Hepatocyte. Description: Induction of myeloid differentiation in mouse primary fetal liver cells expressing C/EBP-alpha p30 assessed as upregulation of Lcn2 mRNA expression at 20 uM after 3 to 6 days by qRT-PCR analysis. The format is functional, cell-based. To be noted: time 3-6 day. The gist of the method:
as §1

The target in series [12] is Kappa-type opioid receptor (Homo sapiens) (UniProt P41145). Description: Displacement of [3H]U69593 from human kappa receptor assessed as remaining activity at 1 uM after 60 mins by scintillation counting analysis relative to control.
For series [13], the system named is Hepatocyte. In words: Inhibition of colony formation in mouse primary fetal liver cells expressing C/EBP-alpha p30 at 5 to 20 uM after 7 day by colony formation assay. It is filed as functional, cell-based. To be noted: dose 5-20 µM. Put shortly:
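Primary Cebpap30/p30 fetal liver cells, maintained in DMEM/10% FCS with SCF, IL-6 and IL-3, plated at 1×10^4 cells in complete methylcellulose (M3434) with compound at the indicated concentrations; colonies scored 7 days later and normalized to DMSO for each genotype; mean ± SD of triplicate experiments.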

Series [14] concerns the target Cyclin-dependent kinase 5/CDK5 activator 1 (Homo sapiens) (UniProt Q00535+Q15078). In words: Inhibition of CDK5/p35 (unknown origin) assessed as remaining activity at 1 uM relative to control. It is filed as protein-complex assay.
The next series is filed under the species Homo sapiens. In words: Binding affinity against WDR5 S91K mutant (unknown origin) at 50 uM by differential scanning fluorimetry. The gist of the method:
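Thermal shift of purified recombinant S91K-mutant WDR5 measured by differential scanning fluorimetry, with test compound at 50 μM run alongside a DMSO vehicle control.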

Series [15] in a line: Antiproliferative activity against human acute myeloid leukemic cells harboring N-terminal CEBPA mutation assessed as vaibility at 5 uM after 72 hrs by cell titer glo luminescent cell viability assay relative to control. It is filed as functional, Leukemia cell. Put shortly:
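20,000 viable proliferating cells per well in triplicate, exposed to 5 μM compound or 0.05% DMSO for 72 h (3 days); CellTiter-Glo luminescence, normalized to DMSO for each patient sample; mean ± SD.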

Another series relates to K562. Description: Antiproliferative activity against human K562 cells assessed as reduction in cell viability after 72 hrs by cell TiterGlo luminescent cell viability assay. The format is functional, cell-based.
Series [16] deals with Hepatocyte. Description: Antiproliferative activity against mouse primary fetal liver cells expressing C/EBP-alpha p30 assessed as reduction in cell viability after 72 hrs by cell TiterGlo luminescent cell viability assay. It is filed as functional, cell-based.

Activity calls are given as the source filed them. No cut-off for these calls is given here.

Cyclin-dependent kinase 5/CDK5 activator 1 (Homo sapiens), sequence (Q00535 whole entry): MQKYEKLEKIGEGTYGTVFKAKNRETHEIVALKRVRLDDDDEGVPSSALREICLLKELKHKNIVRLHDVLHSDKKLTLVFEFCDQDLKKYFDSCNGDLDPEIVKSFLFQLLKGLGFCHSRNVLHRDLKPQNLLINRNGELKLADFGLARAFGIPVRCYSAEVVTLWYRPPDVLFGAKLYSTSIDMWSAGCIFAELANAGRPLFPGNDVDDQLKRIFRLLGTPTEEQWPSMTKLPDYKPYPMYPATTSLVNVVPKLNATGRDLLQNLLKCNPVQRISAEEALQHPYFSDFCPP
Cyclin-dependent kinase 5/CDK5 activator 1 (Homo sapiens), sequence (Q15078 99-307 partner limits assumed): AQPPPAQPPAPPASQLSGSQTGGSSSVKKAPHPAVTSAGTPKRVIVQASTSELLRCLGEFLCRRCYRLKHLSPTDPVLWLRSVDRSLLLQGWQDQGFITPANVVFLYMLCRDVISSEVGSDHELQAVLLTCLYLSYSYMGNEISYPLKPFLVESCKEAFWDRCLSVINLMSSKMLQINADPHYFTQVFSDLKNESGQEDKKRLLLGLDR
Kappa-type opioid receptor (Homo sapiens), sequence (P41145 whole entry): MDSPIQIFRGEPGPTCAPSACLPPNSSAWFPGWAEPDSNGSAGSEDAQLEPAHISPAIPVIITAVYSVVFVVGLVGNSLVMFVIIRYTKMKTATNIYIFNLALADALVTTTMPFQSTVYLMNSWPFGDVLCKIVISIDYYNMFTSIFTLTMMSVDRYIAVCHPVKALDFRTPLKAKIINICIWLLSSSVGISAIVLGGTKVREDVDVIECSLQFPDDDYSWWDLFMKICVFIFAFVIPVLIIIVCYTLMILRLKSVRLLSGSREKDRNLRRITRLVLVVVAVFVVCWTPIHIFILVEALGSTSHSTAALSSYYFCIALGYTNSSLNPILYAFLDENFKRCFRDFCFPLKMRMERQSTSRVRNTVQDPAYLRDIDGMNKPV

`CN1CCN(c2ccc(-c3cccc(CN4CCOCC4)c3)cc2NC(=O)c2c[nH]c(=O)cc2C(F)(F)F)CC1`: the result in the series with Hepatocyte [1], with Hepatocyte [4], with Hepatocyte [7], in the series with Hepatocyte [8], with Hepatocyte [9] and with Hepatocyte [10] was Active. Further, the outcome in the series on Hepatocyte [11] was Active. Besides, the Activity entry in series [2] is “Non-Toxic”; in series [3], 102%; in series [5] it was 98%; in [6], 99%; in series [12], 102%; in series [14], 102%. The Activity in series [15] is recorded as 53%. In addition, the inhibition result with Hepatocyte [13] is “Active”. For the same molecule, the result in the series filed under Homo sapiens was inactive.
Take `O=C(Nc1cc(-c2cccc(CN3CCOCC3)c2)ccc1N1CCOCC1)c1c[nH]c(=O)cc1C(F)(F)F`: the result in the series on K562 and with Hepatocyte [16] was inactive.
